Measured values reported in ChEMBL document CHEMBL1146313, “Design and synthesis of piperidine farnesyltransferase inhibitors with reduced glucuronidation potential” (Bioorg Med Chem, 2007).

Test: Inhibition of human FTase
In short: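 Human FTase (50 ng purified enzyme) with His6-K-Ras4B (1 µM) and [3H]farnesyl diphosphate (500 nM) in 50 mM Tris-HCl pH 7.7, 5 mM MgCl2, 5 µM ZnCl2, 2 mM DTT, 0.2% octyl-glucoside. Incubated 30 min at room temperature, stopped with SDS. Protein precipitated with cold trichloroacetic acid and filter-collected, then 3H counted. Percent inhibition calculated against DMSO vehicle control.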

IC50 [nM]	SMILES
> 500	Cn1cnc(CN2CC[C@@H](c3ccccc3Br)[C@H]([N+](=O)[O-])[C@H]2c2ccccc2)c1 (racemic)
17	Cn1cncc1CN1CC[C@@H](c2ccccc2Br)[C@H]([N+](=O)[O-])[C@H]1c1ccccc1 (racemic)
> 500	CCc1ccccc1[C@@H]1CCN(Cc2cccnc2)[C@@H](c2ccccc2)[C@H]1C(=O)O (racemic)
42	CCc1ccccc1[C@@H]1CCN(Cc2cccnc2)[C@@H](c2ccccc2)[C@H]1C(C)=O (racemic)
95	CCc1ccccc1[C@@H]1CCN(Cc2cccnc2)[C@@H](c2ccccc2)[C@H]1C(=O)OC (racemic)
> 500	O=[N+]([O-])[C@@H]1[C@@H](c2ccc(O)c(I)c2)N(Cc2cccnc2)CC[C@H]1c1ccccc1Br (racemic)
3.7	O=[N+]([O-])[C@@H]1[C@@H](c2ccc(O)c(O)c2)N(Cc2cccnc2)CC[C@H]1c1ccccc1Br (racemic)
180	COc1cc([C@@H]2[C@@H]([N+](=O)[O-])[C@H](c3ccccc3Br)CCN2Cc2cccnc2)ccc1O (racemic)
46	CCc1ccccc1[C@@H]1CCN(Cc2cccnc2)[C@H](c2ccc(O)c(N)c2)[C@H]1[N+](=O)[O-] (racemic)
50	CCNc1cc([C@@H]2[C@@H]([N+](=O)[O-])[C@H](c3ccccc3Br)CCN2Cc2cccnc2)ccc1O (racemic)
27	CC(=O)Nc1cc([C@H]2[C@H]([N+](=O)[O-])[C@@H](c3ccccc3Br)CCN2Cc2cccnc2)ccc1O (racemic)
14	COC(=O)Nc1cc([C@H]2[C@H]([N+](=O)[O-])[C@@H](c3ccccc3Br)CCN2Cc2cccnc2)ccc1O (racemic)
4.6	CCc1ccccc1[C@H]1CCN(Cc2cccnc2)[C@@H](c2ccc(O)c(NS(C)(=O)=O)c2)[C@@H]1[N+](=O)[O-] (racemic)
5.9	CCS(=O)(=O)Nc1cc([C@H]2[C@H]([N+](=O)[O-])[C@@H](c3ccccc3Br)CCN2Cc2cccnc2)ccc1O (racemic)
3	NS(=O)(=O)Nc1cc([C@H]2[C@H]([N+](=O)[O-])[C@@H](c3ccccc3Br)CCN2Cc2cccnc2)ccc1O (racemic)
270	Cc1ccc(S(=O)(=O)Nc2cc([C@H]3[C@H]([N+](=O)[O-])[C@@H](c4ccccc4Br)CCN3Cc3cccnc3)ccc2O)cc1 (racemic)
4.5	CCc1ccccc1[C@H]1CCN(Cc2cccnc2)[C@@H](c2ccc(O)c(NS(N)(=O)=O)c2)[C@@H]1[N+](=O)[O-] (racemic)
> 500	COc1ccc([C@@H]2[C@@H]([N+](=O)[O-])[C@H](c3ccccc3Br)CCN2Cc2cccnc2)cc1 (racemic)
16	O=[N+]([O-])[C@@H]1[C@@H](c2ccccc2)N(Cc2cccnc2)CC[C@H]1c1ccccc1Br (racemic)
36	O=[N+]([O-])[C@@H]1[C@@H](c2ccsc2)N(Cc2cccnc2)CC[C@H]1c1ccccc1Br (racemic)

IC50 [nM]	SMILES
12	CCc1ccccc1[C@@H]1CCN(Cc2cccnc2)[C@H](c2ccc(O)c(NCc3ccncc3)c2)[C@H]1[N+](=O)[O-] (racemic)
25	O=[N+]([O-])[C@H]1[C@H](c2ccccc2Br)CCN(Cc2cccnc2)[C@H]1c1ccccn1 (racemic)
> 500	O=[N+]([O-])[C@@H]1[C@@H](c2cccnc2)N(Cc2cccnc2)CC[C@H]1c1ccccc1Br (racemic)
4.3	CS(=O)(=O)Nc1cc([C@H]2[C@H]([N+](=O)[O-])[C@@H](c3ccccc3Br)CCN2Cc2cccnc2)ccc1O (racemic)
15	NC(=O)Nc1cc([C@H]2[C@H]([N+](=O)[O-])[C@@H](c3ccccc3Br)CCN2Cc2cccnc2)ccc1O (racemic)
13	Nc1cc([C@@H]2[C@@H]([N+](=O)[O-])[C@H](c3ccccc3Br)CCN2Cc2cccnc2)ccc1O (racemic)
98	CC(C)Nc1cc([C@@H]2[C@@H]([N+](=O)[O-])[C@H](c3ccccc3Br)CCN2Cc2cccnc2)ccc1O (racemic)
6.2	CCc1ccccc1[C@H]1CCN(Cc2cccnc2)[C@@H](c2ccc(O)c(NC(N)=O)c2)[C@@H]1[N+](=O)[O-] (racemic)
121	CCc1ccccc1[C@@H]1CCN(Cc2cccnc2)[C@H](c2ccc(O)c(NCc3ccccc3)c2)[C@H]1[N+](=O)[O-] (racemic)
23	CCc1ccccc1[C@@H]1CCN(Cc2cccnc2)[C@H](c2ccc(O)c(NCc3ccccn3)c2)[C@H]1[N+](=O)[O-] (racemic)
24	CCc1ccccc1[C@@H]1CCN(Cc2cccnc2)[C@H](c2ccc(O)c(NCc3cccnc3)c2)[C@H]1[N+](=O)[O-] (racemic)
5.4	O=[N+]([O-])[C@@H]1[C@@H](c2ccc(O)cc2)N(Cc2cccnc2)CC[C@H]1c1ccccc1Br (racemic)
> 500	O=[N+]([O-])c1cc([C@@H]2[C@@H]([N+](=O)[O-])[C@H](c3ccccc3Br)CCN2Cc2cccnc2)ccc1O (racemic)
> 500	CCc1ccccc1[C@@H]1CCN(Cc2cccnc2)[C@@H](c2ccccc2)[C@H]1C(=O)NC (racemic)
> 500	O=[N+]([O-])[C@@H]1[C@@H](c2ccc3[nH]cnc3c2)N(Cc2cccnc2)CC[C@H]1c1ccccc1Br (racemic)
> 500	CCc1ccccc1[C@@H]1CCN(Cc2cccnc2)[C@@H](c2ccccc2)[C@H]1CO (racemic)
> 500	C=CCOC(=O)[C@H]1[C@H](c2ccccc2CC)CCN(Cc2cccnc2)[C@H]1c1ccccc1 (racemic)
> 500	O=[N+]([O-])[C@@H]1[C@@H](c2ccccc2)N(Cc2cnc[nH]2)CC[C@H]1c1ccccc1Br (racemic)
44	N#Cc1ccc(Cn2cncc2CN2CC[C@@H](c3ccccc3Br)[C@H]([N+](=O)[O-])[C@H]2c2ccccc2)cc1 (racemic)

Test: Metabolic stability in mouse liver microsomes
Type: ADME, Microsome
In short: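 Compound at 0.0010 mg/mL final was preincubated 5.0 min at 37 °C with mouse liver microsomes (1.0 mg/mL final, 100 mmol/L potassium phosphate, pH 7.4). Reaction was started with NADPH-generating system, NADPH system plus UDPGA (100 mmol/L), or UDPGA alone, then run 30 min at 37 °C. Quenched with acetonitrile internal standard and read by HPLC. Residual ratio is the 30-min concentration divided by the initial concentration.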

Stability	SMILES
Stable	CCc1ccccc1[C@H]1CCN(Cc2cccnc2)[C@@H](c2ccc(O)c(NS(N)(=O)=O)c2)[C@@H]1[N+](=O)[O-] (racemic)
